One series addresses Albumin (Homo sapiens, UniProt P02768). The experiment in a line: Binding affinity to human serum albumin at 5 uM after 12 mins by HPLC-MS analysis relative to control. Particulars: isolated protein, 0.2 h. The class given is ADME.
Series [1] in a line: Intrinsic clearance in Sprague-Dawley rat liver microsomes at 1 to 5 uM by HPLC-MS analysis. In kind it is ADME, Microsome. The settings on record: read-out: CLH. In outline:
(§1)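 Incubation mixtures pre-equilibrated at 37 °C with NADPH and MgCl2, then rat or human liver microsomes added to start the reaction. Aliquots were withdrawn and quenched at several time points, and percent parent remaining was measured by HPLC-MS and plotted against time. t1/2 was taken from the slope of peak area over time and used to calculate CLint.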

Series [2] has as its target T1, 5-hydroxytryptamine receptor 3A (Rattus norvegicus, UniProt P35563).
T1 sequence (P35563 whole entry): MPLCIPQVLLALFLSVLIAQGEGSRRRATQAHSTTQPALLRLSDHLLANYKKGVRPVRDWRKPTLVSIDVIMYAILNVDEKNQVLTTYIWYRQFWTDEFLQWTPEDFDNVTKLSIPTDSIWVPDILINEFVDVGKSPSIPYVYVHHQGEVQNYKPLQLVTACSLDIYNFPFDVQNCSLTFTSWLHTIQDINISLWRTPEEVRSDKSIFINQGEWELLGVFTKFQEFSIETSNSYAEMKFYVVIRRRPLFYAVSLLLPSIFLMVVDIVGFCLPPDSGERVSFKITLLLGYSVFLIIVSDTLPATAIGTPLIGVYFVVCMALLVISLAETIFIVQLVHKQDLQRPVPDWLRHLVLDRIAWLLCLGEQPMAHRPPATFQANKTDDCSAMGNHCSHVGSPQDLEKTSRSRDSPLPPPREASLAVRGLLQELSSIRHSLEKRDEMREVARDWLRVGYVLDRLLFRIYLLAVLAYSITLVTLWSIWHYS
As to the kind of experiment: Displacement of [3H]LY 278584 from 5-HT3 receptor in Sprague-Dawley rat cerebral cortex after 30 mins. In kind it is tissue-based.

Series [3] can be described thus: Half life in human liver microsomes at 1 to 5 uM by HPLC-MS analysis. In kind it is ADME, Microsome. In outline:
as §1
Background: Microsomes from liver hold many membrane-bound enzymes, among them those of drug oxidation.

In series [4] the target is 5-hydroxytryptamine receptor 2A (Rattus norvegicus, UniProt P14842). As to the kind of experiment: Displacement of [3H]ketanserin from 5-HT2A receptor in Sprague-Dawley rat frontal cortex after 15 mins. The class given is tissue-based.
Sequence of 5-hydroxytryptamine receptor 2A (P14842 whole entry): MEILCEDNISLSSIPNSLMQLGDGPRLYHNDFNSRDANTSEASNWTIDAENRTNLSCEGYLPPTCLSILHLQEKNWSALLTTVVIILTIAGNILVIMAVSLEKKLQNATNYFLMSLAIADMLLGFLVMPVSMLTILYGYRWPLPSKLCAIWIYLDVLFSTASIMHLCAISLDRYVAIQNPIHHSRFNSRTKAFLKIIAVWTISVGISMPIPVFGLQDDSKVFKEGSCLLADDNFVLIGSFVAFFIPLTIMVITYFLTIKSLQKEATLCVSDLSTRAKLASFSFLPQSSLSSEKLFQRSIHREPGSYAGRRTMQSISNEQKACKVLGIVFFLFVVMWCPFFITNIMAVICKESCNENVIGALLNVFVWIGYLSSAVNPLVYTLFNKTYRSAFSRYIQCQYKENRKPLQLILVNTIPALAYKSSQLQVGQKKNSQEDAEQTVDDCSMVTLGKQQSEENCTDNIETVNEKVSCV
Series [5] in a line: Intrinsic clearance in human liver microsomes at 1 to 5 uM by HPLC-MS analysis. In kind it is ADME, Microsome. The settings on record: read-out: CLH. In a few lines: as §1
For series [6], the target named is T2, 5-hydroxytryptamine receptor 1A (Rattus norvegicus, UniProt P19327).
T2 sequence (P19327 whole entry): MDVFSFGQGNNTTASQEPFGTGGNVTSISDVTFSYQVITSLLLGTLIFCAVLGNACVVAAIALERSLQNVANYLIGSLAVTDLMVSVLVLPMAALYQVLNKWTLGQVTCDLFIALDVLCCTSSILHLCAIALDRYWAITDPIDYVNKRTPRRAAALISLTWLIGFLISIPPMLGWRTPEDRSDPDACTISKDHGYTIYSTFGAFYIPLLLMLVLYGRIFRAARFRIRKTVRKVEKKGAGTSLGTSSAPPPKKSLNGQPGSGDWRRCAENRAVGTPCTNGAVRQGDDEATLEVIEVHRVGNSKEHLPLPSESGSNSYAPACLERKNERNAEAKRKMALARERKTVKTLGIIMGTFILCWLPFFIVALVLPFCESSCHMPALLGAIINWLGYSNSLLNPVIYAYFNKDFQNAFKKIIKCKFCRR
The experiment in a line: Displacement of [3H]-8-OH-DPAT from 5-HT1A receptor in Sprague-Dawley rat cerebral cortex after 15 mins. The class given is tissue-based. (Displacement assays read how much labelled ligand stays bound in the presence of the test substance.)

The target in series [7] is 5-hydroxytryptamine receptor 4 (Rattus norvegicus, UniProt Q62758). The experiment in a line: Displacement of [3H]GR113808 from 5-HT4 receptor in Sprague-Dawley rat striatum after 30 mins.
Sequence of 5-hydroxytryptamine receptor 4 (Q62758 whole entry): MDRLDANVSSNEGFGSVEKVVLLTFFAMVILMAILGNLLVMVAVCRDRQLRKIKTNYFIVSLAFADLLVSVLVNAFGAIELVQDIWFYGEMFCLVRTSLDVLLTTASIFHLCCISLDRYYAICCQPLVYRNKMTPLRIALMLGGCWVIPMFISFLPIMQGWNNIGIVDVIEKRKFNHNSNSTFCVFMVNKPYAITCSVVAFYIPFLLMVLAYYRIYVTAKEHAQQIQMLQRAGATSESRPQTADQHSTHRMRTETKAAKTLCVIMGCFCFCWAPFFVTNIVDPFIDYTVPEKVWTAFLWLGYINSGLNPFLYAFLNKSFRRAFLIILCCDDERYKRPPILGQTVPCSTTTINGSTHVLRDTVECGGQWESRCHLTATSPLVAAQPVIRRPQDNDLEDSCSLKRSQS
For the next series, the species on record is Mus musculus. As to the kind of experiment: Hypothermic activity in Swiss mouse assessed as change in rectal temperature after 60 mins. In kind it is functional. Particulars: 1 h, read-out: MED.
In series [8] the target is T3, 5-hydroxytryptamine receptor 1A (Homo sapiens, UniProt P08908).
T3 sequence (P08908 whole entry): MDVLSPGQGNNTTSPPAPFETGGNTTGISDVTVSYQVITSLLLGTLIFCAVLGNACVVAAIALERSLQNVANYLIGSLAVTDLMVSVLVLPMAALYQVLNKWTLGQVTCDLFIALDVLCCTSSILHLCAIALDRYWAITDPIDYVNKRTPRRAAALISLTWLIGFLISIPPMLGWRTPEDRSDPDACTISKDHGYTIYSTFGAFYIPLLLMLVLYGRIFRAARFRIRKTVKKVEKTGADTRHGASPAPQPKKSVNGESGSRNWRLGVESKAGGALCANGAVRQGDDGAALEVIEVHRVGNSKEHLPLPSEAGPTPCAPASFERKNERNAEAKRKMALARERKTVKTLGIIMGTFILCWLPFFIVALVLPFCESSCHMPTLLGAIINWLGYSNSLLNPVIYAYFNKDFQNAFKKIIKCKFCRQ
The experiment in a line: Partial agonist activity at human 5-HT1A receptor expressed in human HeLa cells assessed as inhibition of forskolin-stimulated cAMP formation after 10 mins by RIA. The class given is functional, cell-based.

Series [9] can be described thus: Half life in Sprague-Dawley rat liver microsomes at 1 to 5 uM by HPLC-MS analysis. The class given is ADME, Microsome. In a few lines:
as §1

The target of series [10] is 5-hydroxytryptamine receptor 7 (Rattus norvegicus, UniProt P32305). As to the kind of experiment: Displacement of [3H]-5-CT from 5-HT7 receptor in Sprague-Dawley rat hypothalamus after 120 mins.
Sequence of 5-hydroxytryptamine receptor 7 (P32305 whole entry): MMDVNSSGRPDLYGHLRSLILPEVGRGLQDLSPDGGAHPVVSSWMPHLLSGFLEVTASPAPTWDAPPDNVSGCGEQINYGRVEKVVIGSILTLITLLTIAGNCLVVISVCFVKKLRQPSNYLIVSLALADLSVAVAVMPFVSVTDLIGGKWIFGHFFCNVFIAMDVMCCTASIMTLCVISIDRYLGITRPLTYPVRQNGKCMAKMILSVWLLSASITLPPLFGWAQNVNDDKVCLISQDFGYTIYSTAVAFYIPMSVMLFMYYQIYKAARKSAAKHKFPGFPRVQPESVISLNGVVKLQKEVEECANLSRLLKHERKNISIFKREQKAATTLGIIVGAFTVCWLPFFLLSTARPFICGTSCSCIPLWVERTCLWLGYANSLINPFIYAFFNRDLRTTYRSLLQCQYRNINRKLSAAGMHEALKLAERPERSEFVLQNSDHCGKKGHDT
The target of the next series is CYP2D6 (Homo sapiens, UniProt P10635). As to the kind of experiment: Inhibition of human recombinant microsomal CYP2D6 using {3-[2-(N,N-diethyl-N-methylamino)ethyl]-7-methoxy-4-methylcoumarin} as substrate assessed as remaining activity at 10 uM after 30 mins by spectrofluorimetric analysis relative to control. The class given is ADME. Particulars: read-out: Activity.
Sequence of CYP2D6 (P10635 whole entry): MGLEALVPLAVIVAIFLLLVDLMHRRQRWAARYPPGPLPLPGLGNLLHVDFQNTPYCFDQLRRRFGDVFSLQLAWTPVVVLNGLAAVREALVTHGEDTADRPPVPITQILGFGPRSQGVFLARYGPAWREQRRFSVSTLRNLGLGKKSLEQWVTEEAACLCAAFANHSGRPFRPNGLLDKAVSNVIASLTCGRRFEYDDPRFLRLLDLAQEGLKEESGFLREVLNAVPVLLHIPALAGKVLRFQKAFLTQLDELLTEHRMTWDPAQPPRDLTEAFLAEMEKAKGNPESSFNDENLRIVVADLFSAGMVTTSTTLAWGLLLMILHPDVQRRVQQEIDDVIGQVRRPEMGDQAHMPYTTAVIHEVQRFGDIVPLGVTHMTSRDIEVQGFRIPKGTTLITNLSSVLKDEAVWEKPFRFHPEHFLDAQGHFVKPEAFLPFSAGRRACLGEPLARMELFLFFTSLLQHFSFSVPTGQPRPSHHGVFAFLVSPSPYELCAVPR

Sequence of Albumin (P02768 whole entry): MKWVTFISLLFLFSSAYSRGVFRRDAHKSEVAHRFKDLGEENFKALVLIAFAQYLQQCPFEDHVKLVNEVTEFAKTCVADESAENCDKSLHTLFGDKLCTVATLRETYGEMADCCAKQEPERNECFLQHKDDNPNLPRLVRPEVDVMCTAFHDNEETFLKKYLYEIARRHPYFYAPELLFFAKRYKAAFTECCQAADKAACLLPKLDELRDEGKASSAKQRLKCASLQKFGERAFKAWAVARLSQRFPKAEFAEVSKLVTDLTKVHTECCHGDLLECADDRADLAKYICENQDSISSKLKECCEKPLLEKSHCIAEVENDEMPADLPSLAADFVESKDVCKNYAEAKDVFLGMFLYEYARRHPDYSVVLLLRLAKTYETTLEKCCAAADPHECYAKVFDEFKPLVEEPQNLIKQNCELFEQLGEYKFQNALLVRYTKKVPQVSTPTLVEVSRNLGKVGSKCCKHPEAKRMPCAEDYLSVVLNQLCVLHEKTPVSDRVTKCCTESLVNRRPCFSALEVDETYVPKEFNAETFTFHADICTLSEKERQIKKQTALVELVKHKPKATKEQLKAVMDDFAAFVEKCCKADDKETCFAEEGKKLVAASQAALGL

As to `CCc1ccccc1OCCNCCCCN1C(=O)C2CCCN2C1=O.Cl` (stereo not drawn), the Activity on Albumin is given as 55%. The CLint scaled at up to 5 µM in [1] amounted to 131 mL/min/kg; in series [5] it was 4.6 mL/min/kg. The Ki (usually the dissociation constant of the complex between target and ligand, obtained from inhibition or displacement) in series [2] was above 1000 nM; in series [4], 366 nM; in series [6], 16.8 nM; in series [7], above 1000 nM; in [10], 185 nM. The values for the half-life at up to 5 µM in series [3] and in series [9] were 2.28 h and 0.178 h, respectively. Further, the minimal effective dose in the series filed under Mus musculus is 10 mg/kg. In [8], the half-maximal effective concentration (EC50) (in general, the concentration giving half of the maximal effect) is 1200 nM. For the same compound, the activity at 0.5 h, 10 µM at CYP2D6 came out at 13%.

Source of the values: ChEMBL document CHEMBL2429786, “New serotonin 5-HT1A receptor agonists endowed with antinociceptive activity in vivo” (J Med Chem, 2013).
